Measured values reported in ChEMBL document CHEMBL4715748, “Synthesis and biological investigation of new equatorial (β) stereoisomers of 3-aminotropane arylamides with atypical antipsychotic profile” (Bioorg Med Chem, 2016).

How the values were obtained:
[1] = biological target: D(2) dopamine receptor (Rattus norvegicus, UniProt P61169); assay: Displacement of [3H] Spiperone from rat striatum dopamine D2 receptor measured after 30 mins by liquid scintillation counter method
Summary of the method: (§1)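 Competition binding in rat brain tissue membranes against D2, 5-HT1A and 5-HT2A sites; Ki reported as mean ± S.E.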

[2] = biological target: T1, 5-hydroxytryptamine receptor 1A (Rattus norvegicus, UniProt P19327); assay: Displacement of [3H]-8-OH-DPAT from rat cerebral cortex 5HT1A receptor measured after 15 mins by liquid scintillation counter method
T1 sequence (P19327 whole entry): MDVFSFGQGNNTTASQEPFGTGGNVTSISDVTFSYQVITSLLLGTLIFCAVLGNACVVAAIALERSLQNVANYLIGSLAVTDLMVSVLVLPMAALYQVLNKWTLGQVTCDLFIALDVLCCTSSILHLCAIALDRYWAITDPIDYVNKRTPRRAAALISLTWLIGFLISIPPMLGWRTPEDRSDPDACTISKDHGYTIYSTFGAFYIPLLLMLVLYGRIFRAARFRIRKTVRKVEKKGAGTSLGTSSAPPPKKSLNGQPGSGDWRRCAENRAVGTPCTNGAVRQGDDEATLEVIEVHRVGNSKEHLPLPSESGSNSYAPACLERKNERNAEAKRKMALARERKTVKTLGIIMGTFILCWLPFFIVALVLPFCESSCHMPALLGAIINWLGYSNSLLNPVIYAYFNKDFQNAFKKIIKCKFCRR

[3] = biological target: 5-hydroxytryptamine receptor 2A (Rattus norvegicus, UniProt P14842); assay: Displacement of [3H]-ketanserin from rat cerebral cortex 5HT2A receptor measured after 20 mins by liquid scintillation counter method; summary of the method: as §1
[4] = system: Mus musculus; assay: Effect on 8-OH-DPAT-induced hypothermia in Swiss albino mouse assessed as change in rectal body temperature at 10 mg/kg, ip pretreated with compound for 45 mins followed by 8-OH-DPAT challenge and measured after 45 min by thermometer (reference value: -1.04 to -0.78 degreeC); format: functional, organism-based; settings: time 90.0 min
[5] = Effect on body temperature in Swiss Albino mouse assessed as rectal body temperature at 20 mg/kg, ip measured after 120 mins by thermometer (reference value: 0.15 to 1.11 degreeC); format: ADME, organism-based; settings: in vivo, 2 h
[6] = system: Mus musculus; assay: Effect on 8-OH-DPAT-induced hypothermia in Swiss albino mouse assessed as change in rectal body temperature at 20 mg/kg, ip pretreated with compound for 45 mins followed by 8-OH-DPAT challenge and measured after 45 min by thermometer (reference value: -1.04 to -0.78 degreeC); format: functional, organism-based; settings: time 90.0 min
[7] = biological target: Dopamine D2 receptor and Serotonin 2a receptor (D2 and 5HT2a) (Rattus norvegicus) (UniProt P61169+P14842); assay: Ratio of pKi for displacement of [3H]-ketanserin from rat cerebral cortex 5HT2A receptor measured after 20 mins by liquid scintillation counter method to pKi for displacement of [3H] Spiperone from rat striatum dopamine D2 receptor measured after 30 mins by liquid scintillation counter method
Summary of the method: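 Ratio of pKi values, 5-HT2A over D2, computed from competition radioligand binding in rat brain tissue.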

[8] = Effect on body temperature in Swiss Albino mouse assessed as rectal body temperature at 10 mg/kg, ip measured after 30 mins by thermometer (reference value: 0.16 to 0.33 degreeC); format: organism-based; settings: in vivo, 0.5 h
[9] = system: Mus musculus; assay: Effect on 8-OH-DPAT-induced hypothermia in Swiss albino mouse assessed as change in rectal body temperature at 20 mg/kg, ip pretreated with compound for 45 mins followed by 8-OH-DPAT challenge and measured after 15 min by thermometer (reference value: -1.82 to -1.66 degreeC); format: functional, organism-based; settings: time 60.0 min
[10] = Effect on 8-OH-DPAT-induced lower lip retraction in Wistar rat at 10 mg/kg, ip pretreated with compound for 45 mins followed by 8-OH-DPAT challenge and measured after 15 mins (reference value: 2.7 to 2.8); format: functional; settings: time 60 min, 1 h
[11] = system: Mus musculus; assay: Antipsychotic activity Swiss Albino mouse assessed as inhibition of DOI-induced head twitching by measuring number of episodes at 2.5 mg/kg, ip administered 30 mins prior to DOI stimulation (reference value: 19.63 to 19.88); format: functional; settings: 0.5 h
Summary of the method: (§2)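 Male Albino Swiss mice (24–28 g) were habituated to sawdust-lined cages 20 min before the first treatment. Compounds were suspended in 1% aqueous Tween 80 and given i.p. 30 min before (±)-DOI, 2.5 mg/kg i.p. in aqueous solution. Head twitches were counted blind over 20 min, n=8 per group, mean ± SEM, one-way ANOVA with Dunnett's test.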

[12] = Effect on body temperature in Swiss Albino mouse assessed as rectal body temperature at 20 mg/kg, ip measured after 60 mins by thermometer (reference value: 0.33 to 0.61 degreeC); format: ADME, organism-based; settings: in vivo, 1 h
[13] = Effect on body temperature in Swiss Albino mouse assessed as rectal body temperature at 10 mg/kg, ip measured after 120 mins by thermometer (reference value: 0.15 to 1.11 degreeC); format: organism-based; settings: in vivo, 2 h
[14] = Effect on body temperature in Swiss Albino mouse assessed as rectal body temperature at 20 mg/kg, ip measured after 90 mins by thermometer (reference value: 0.18 to 0.63 degreeC); format: ADME, organism-based; settings: in vivo, 1.5 h
[15] = system: Mus musculus; assay: Effect on 8-OH-DPAT-induced hypothermia in Swiss albino mouse assessed as change in rectal body temperature at 10 mg/kg, ip pretreated with compound for 45 mins followed by 8-OH-DPAT challenge and measured after 30 min by thermometer (reference value: -1.36 to -1.12 degreeC); format: functional, organism-based; settings: time 75.0 min
[16] = Effect on body temperature in Swiss Albino mouse assessed as rectal body temperature at 10 mg/kg, ip measured after 90 mins by thermometer (reference value: 0.18 to 0.63 degreeC); format: ADME, organism-based; settings: in vivo, 1.5 h
[17] = system: Mus musculus; assay: Effect on 8-OH-DPAT-induced hypothermia in Swiss albino mouse assessed as change in rectal body temperature at 10 mg/kg, ip pretreated with compound for 45 mins followed by 8-OH-DPAT challenge and measured after 60 min by thermometer (reference value: -0.66 to -0.5 degreeC); format: functional, organism-based; settings: time 105.0 min
[18] = Effect on body temperature in Swiss Albino mouse assessed as rectal body temperature at 20 mg/kg, ip measured after 30 mins by thermometer (reference value: 0.16 to 0.33 degreeC); format: ADME, organism-based; settings: in vivo, 0.5 h
[19] = system: Mus musculus; assay: Antipsychotic activity Swiss Albino mouse assessed as inhibition of DOI-induced head twitching by measuring number of episodes at 5 mg/kg, ip administered 30 mins prior to DOI stimulation (reference value: 19.63 to 19.88); format: functional; settings: 0.5 h; summary of the method: as §2
[20] = Half life in pooled human liver microsomes assessed as parent compound remaining at 2.5 uM measured up to 45 mins in presence of NADPH by LC-MS analysis; format: ADME, Microsome
Summary of the method: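 Compound at 2.5 μM (added from 100 μM stock in 50/50 acetonitrile/water) with 1 mg/mL pooled human liver microsomes and 250 μM NADPH in 0.1 M potassium phosphate pH 7.4 at 37 °C after 5-min preincubation. Sampled at 5, 10, 15, 30, 45 min into ice-cold acetonitrile with atropine internal standard; parent quantified by LC-MS (ESI+, [M+H]+); no-NADPH controls; half-time derived.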

[21] = system: Mus musculus; assay: Effect on 8-OH-DPAT-induced hypothermia in Swiss albino mouse assessed as change in rectal body temperature at 20 mg/kg, ip pretreated with compound for 45 mins followed by 8-OH-DPAT challenge and measured after 60 min by thermometer (reference value: -0.66 to -0.5 degreeC); format: functional, organism-based; settings: time 105.0 min
[22] = system: Mus musculus; assay: Antipsychotic activity Swiss Albino mouse assessed as inhibition of DOI-induced head twitching by measuring number of episodes at 10 mg/kg, ip administered 30 mins prior to DOI stimulation (reference value: 19.63 to 19.88); format: functional; settings: 0.5 h; summary of the method: as §2
[23] = system: Mus musculus; assay: Effect on 8-OH-DPAT-induced hypothermia in Swiss albino mouse assessed as change in rectal body temperature at 10 mg/kg, ip pretreated with compound for 45 mins followed by 8-OH-DPAT challenge and measured after 15 min by thermometer (reference value: -1.82 to -1.66 degreeC); format: functional, organism-based; settings: time 60.0 min
[24] = system: Mus musculus; assay: Effect on 8-OH-DPAT-induced hypothermia in Swiss albino mouse assessed as change in rectal body temperature at 20 mg/kg, ip pretreated with compound for 45 mins followed by 8-OH-DPAT challenge and measured after 30 min by thermometer (reference value: -1.36 to -1.12 degreeC); format: functional, organism-based; settings: time 75.0 min
[25] = Effect on body temperature in Swiss Albino mouse assessed as rectal body temperature at 10 mg/kg, ip measured after 60 mins by thermometer (reference value: 0.33 to 0.61 degreeC); format: ADME, organism-based; settings: in vivo, 1 h
[26] = Effect on 8-OH-DPAT-induced lower lip retraction in Wistar rat at 20 mg/kg, ip pretreated with compound for 45 mins followed by 8-OH-DPAT challenge and measured after 15 mins (reference value: 2.7 to 2.8); format: functional; settings: time 60 min, 1 h

5-hydroxytryptamine receptor 2A, sequence (P14842 whole entry): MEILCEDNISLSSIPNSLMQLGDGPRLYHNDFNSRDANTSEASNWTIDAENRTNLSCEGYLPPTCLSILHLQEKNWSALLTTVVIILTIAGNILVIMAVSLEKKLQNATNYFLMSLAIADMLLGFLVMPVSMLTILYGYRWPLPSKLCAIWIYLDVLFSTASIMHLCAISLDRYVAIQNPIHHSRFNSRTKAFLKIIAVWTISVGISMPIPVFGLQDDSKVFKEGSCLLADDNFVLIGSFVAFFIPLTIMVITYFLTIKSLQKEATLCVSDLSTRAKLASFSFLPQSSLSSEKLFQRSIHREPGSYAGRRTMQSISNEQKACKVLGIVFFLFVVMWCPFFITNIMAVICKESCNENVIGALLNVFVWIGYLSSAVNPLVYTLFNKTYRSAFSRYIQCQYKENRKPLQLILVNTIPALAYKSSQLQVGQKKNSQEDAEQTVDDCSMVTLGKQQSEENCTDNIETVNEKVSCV
D(2) dopamine receptor, sequence (P61169 whole entry): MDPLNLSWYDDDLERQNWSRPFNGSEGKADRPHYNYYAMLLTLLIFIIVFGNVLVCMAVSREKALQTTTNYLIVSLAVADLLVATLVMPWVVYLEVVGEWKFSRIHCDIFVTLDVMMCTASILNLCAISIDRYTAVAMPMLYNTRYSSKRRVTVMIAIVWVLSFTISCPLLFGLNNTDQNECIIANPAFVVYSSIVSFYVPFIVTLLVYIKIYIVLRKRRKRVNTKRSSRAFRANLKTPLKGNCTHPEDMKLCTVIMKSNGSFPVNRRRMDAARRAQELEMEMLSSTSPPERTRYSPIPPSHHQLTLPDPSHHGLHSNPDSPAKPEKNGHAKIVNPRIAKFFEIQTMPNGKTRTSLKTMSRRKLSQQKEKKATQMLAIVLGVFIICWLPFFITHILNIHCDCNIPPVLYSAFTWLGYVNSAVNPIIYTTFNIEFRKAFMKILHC
Dopamine D2 receptor and Serotonin 2a receptor (D2 and 5HT2a) (Rattus norvegicus), sequence (P14842 whole entry, looked up): as the sequence (P14842 whole entry) above
Dopamine D2 receptor and Serotonin 2a receptor (D2 and 5HT2a) (Rattus norvegicus), sequence (P61169 whole entry, looked up): as the sequence (P61169 whole entry) above

Which results are given for O=C(NC1CC2CCC(C1)N2Cc1ccccc1F)c1ccc2ccccc2c1 (stereo not drawn)?
Ki [1]: 0.715 µM; Ki [2]: 0.365 µM; Ki [3]: 0.106 µM

Which deltaT [4] does the source give for COc1cccc(CN2C3CCC2CC(NC(=O)c2ccc4ccccc4c2)C3)c1 (stereo not drawn) here?
Its deltaT is -0.87 °C.

And the deltaT [5]?
Its deltaT is 1.26 °C.

What about the deltaT [6] of the same compound?
The deltaT was -1.33 °C.

And the Ki [1]?
The Ki was 0.0257 µM.

And the Ratio pKi [7]?
Its Ratio pKi is 0.81.

What about the deltaT [8] of the same compound?
Its deltaT is -0.03 °C.

And the deltaT [9]?
The deltaT was -1.25 °C.

And the Activity [10]?
Its Activity is 2.4.

And the Activity [11]?
Its Activity is 16.63.

And the deltaT [12]?
Its deltaT is 0.57 °C.

And the deltaT [13]?
Its deltaT is 0.7 °C.

What about the deltaT [14] of the same compound?
The deltaT was 0.81 °C.

And the deltaT [15]?
Its deltaT is -1.32 °C.

And the deltaT [16]?
Its deltaT is 0.17 °C.

And the deltaT [17]?
The deltaT was -0.6 °C.

What about the deltaT [18] of the same compound?
The deltaT was -0.1 °C.

And the Activity [19]?
Its Activity is 14.25.

And the half-life at 2.5 µM [20]?
The half-life at 2.5 µM was 42.9 min.

What about the Ki [2] of the same compound?
The Ki was 0.213 µM.

What about the Ki [3] of the same compound?
Its Ki is 0.663 µM.

And the deltaT [21]?
Its deltaT is -0.97 °C.

What about the Activity [22] of the same compound?
The Activity was 9.88.

What about the deltaT [23] of the same compound?
Its deltaT is -1.52 °C.

What about the deltaT [24] of the same compound?
The deltaT was -1.65 °C.

What about the deltaT [25] of the same compound?
The deltaT was 0.03 °C.

And the Activity [26]?
The Activity was 2.5.

With O=C(NC1CC2CCC(C1)N2Cc1cccnc1)c1ccc2ccccc2c1 (stereo not drawn) as the compound, how does the Ki [1] read?
Its Ki is 2.4 µM.

And the Ki [2]?
The Ki was 0.485 µM.

What about the Ki [3] of the same compound?
The Ki was 0.484 µM.

Which results are given for O=C(NC1CC2CCC(C1)N2Cc1ccccc1Br)c1ccc2ccccc2c1 (stereo not drawn)?
Ki [1]: 0.0228 µM; Ki [2]: 0.196 µM; Ki [3]: 0.136 µM

What does the source list for Cc1ccc(CN2C3CCC2CC(NC(=O)c2ccc4ccccc4c2)C3)cc1 (stereo not drawn)?
Ki [1]: 0.0004 µM; Ki [2]: 0.728 µM; Ki [3]: 0.854 µM

What does the source list for O=C(NC1CC2CCC(C1)N2Cc1ccccc1)c1ccc2ccccc2n1 (stereo not drawn)?
Ki [1]: 0.589 µM; Ki [2]: 0.0627 µM; Ki [3]: 0.502 µM

What does the source list for O=C(NC1CC2CCC(C1)N2Cc1ccccc1Cl)c1ccc2ccccc2c1 (stereo not drawn)?
deltaT [4]: -0.62 °C; deltaT [5]: 1.39 °C; deltaT [6]: -2.18 °C; Ki [1]: 0.0348 µM; Ratio pKi [7]: 0.86; deltaT [8]: 0 °C; deltaT [9]: -2 °C; Activity [10]: 2.5; Activity [11]: 20; deltaT [12]: 0.44 °C; deltaT [13]: 1.34 °C; deltaT [14]: 0.44 °C; deltaT [15]: -1.17 °C; deltaT [16]: 0.84 °C; deltaT [17]: -0.12 °C; deltaT [18]: -0.36 °C; Activity [19]: 14.75; half-life at 2.5 µM [20]: 33 min; Ki [2]: 0.158 µM; Ki [3]: 0.397 µM; deltaT [21]: -1.53 °C; Activity [22]: 10.75; deltaT [23]: -0.97 °C; deltaT [24]: -2.12 °C; deltaT [25]: 0.96 °C; Activity [26]: 2

For O=C(NC1CC2CCC(C1)N2Cc1ccc(Br)cc1)c1ccc2ccccc2c1 (stereo not drawn), which Ki [1] is on record?
Its Ki is 0.0045 µM.

And the Ki [2]?
The Ki was 0.23 µM.

And the Ki [3]?
Its Ki is 0.326 µM.

Which results are given for O=C(NC1CC2CCC(C1)N2Cc1ccc(Cl)cc1)c1ccc2ccccc2c1 (stereo not drawn)?
Ki [1]: 0.0004 µM; Ki [2]: 2.5 µM; Ki [3]: 0.397 µM
